Source: ChEMBL document CHEMBL3227919, “Development of ethyl 3,4-dihydro-4-oxopyrimido[4,5-b]quinoline-2-carboxylate, a new prototype with oral antiallergy activity” (1979)
Calls of active or inactive are those of the source. No cut-off for these calls is given here.

Key:
Rattus norvegicus [1] = test: Antiallergic activity in po dosed Wistar Charles River rat assessed as inhibition of histamine-induced passive cutaneous anaphylaxis; type: functional
Rattus norvegicus [2] = test: Antiallergic activity in Wistar Charles River rat assessed as inhibition of histamine-induced passive cutaneous anaphylaxis at 1 mg/kg, iv relative to control; type: functional
Rattus norvegicus [3] = test: Antiallergic activity in Wistar Charles River rat assessed as inhibition of histamine-induced passive cutaneous anaphylaxis at 3 mg/kg, iv relative to control; type: functional
Rattus norvegicus [4] = test: Antiallergic activity in Wistar Charles River rat assessed as inhibition of histamine-induced passive cutaneous anaphylaxis at 10 mg/kg, iv relative to control; type: functional
Rattus norvegicus [5] = test: Antiallergic activity in Wistar Charles River rat assessed as inhibition of histamine-induced passive cutaneous anaphylaxis at 30 mg/kg, iv relative to control; type: functional
Rattus norvegicus [6] = test: Antiallergic activity in Wistar Charles River rat assessed as inhibition of histamine-induced passive cutaneous anaphylaxis at 100 mg/kg, po relative to control; type: functional
Rattus norvegicus [7] = test: Antiallergic activity in Wistar Charles River rat assessed as inhibition of histamine-induced passive cutaneous anaphylaxis at 0.1 mg/kg, iv relative to control; type: functional
Rattus norvegicus [8] = test: Antiallergic activity in Wistar Charles River rat assessed as inhibition of histamine-induced passive cutaneous anaphylaxis at 1 mg/kg, po relative to control; type: functional
Rattus norvegicus [9] = test: Antiallergic activity in Wistar Charles River rat assessed as inhibition of histamine-induced passive cutaneous anaphylaxis at 3 mg/kg, po relative to control; type: functional
Rattus norvegicus [10] = test: Antiallergic activity in Wistar Charles River rat assessed as inhibition of histamine-induced passive cutaneous anaphylaxis at 10 mg/kg, po relative to control; type: functional
Rattus norvegicus [11] = test: Antiallergic activity in Wistar Charles River rat assessed as inhibition of histamine-induced passive cutaneous anaphylaxis at 30 mg/kg, po relative to control; type: functional
Rattus norvegicus [12] = test: Inhibition of carrageenan-induced foot edema in rat at 10 mg/kg, po; type: functional, organism-based; design: dose 10 mg/kg
Cavia porcellus = test: Inhibition of histamine-induced bronchoconstriction in guinea pig up to 100 mg/kg, po; type: functional, organism-based; design: dose 100 mg/kg
Rattus norvegicus [13] = test: Antiallergic activity in Wistar Charles River rat assessed as inhibition of histamine-induced passive cutaneous anaphylaxis at 30 mg/kg, ip relative to control; type: functional; details: route intraperitoneal
Rattus norvegicus [14] = test: Antiallergic activity in po dosed rat assessed as inhibition of passive cutaneous anaphylaxis; type: functional
Rattus norvegicus [15] = test: Antiallergic activity in Wistar Charles River rat assessed as inhibition of histamine-induced passive cutaneous anaphylaxis at 50 mg/kg, ip relative to control; type: functional; details: route intraperitoneal
Rattus norvegicus [16] = test: Antiallergic activity in po dosed rat assessed as inhibition of antigen-induced passive cutaneous anaphylaxis; type: functional
Rattus norvegicus [17] = test: Antiallergic activity in po dosed rat assessed as inhibition of antigen-induced passive cutaneous anaphylaxis relative to DSCG; type: functional
Homo sapiens [18] = test: Antiallergic activity in po dosed human assessed as concentration required to inhibit antigen-induced clinical asthma; type: functional
Rattus norvegicus [19] = test: Antiallergic activity in po dosed Wistar rat assessed as inhibition of ovalbumin-induced passive cutaneous anaphylaxis; type: functional
Summary of the method: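 Male Charles River Wistar rats, 170-210 g. Reaginic egg-albumin antiserum was raised with Bordetella pertussis or Al(OH)3, then diluted to give a 15-mm wheal and injected intradermally (0.1 mL) into shaved back skin. After 48 h, drug or saline was given, then 2.5 mg Evans blue plus 5 mg egg albumin in saline. Each site was scored as diameter (mm) × dye-intensity grade (0.5-4), summed per group of 5 or 7 rats and compared with saline controls.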

Rattus norvegicus [20] = test: Antiallergic activity in po dosed Wistar rat assessed as inhibition of ovalbumin-induced passive cutaneous anaphylaxis relative to DSCG; type: functional
Homo sapiens [21] = test: Antiallergic activity in po dosed human assessed as oral active dose; type: functional

O=C([O-])c1cc(=O)c2c(OCC(O)COc3cccc4oc(C(=O)[O-])cc(=O)c34)cccc2o1.[Na+].[Na+] [CROMOLYN SODIUM]
ED50 (Rattus norvegicus [1]): 1 mg/kg | inhibition in vivo at 1 mg/kg (Rattus norvegicus [2]): 55% | inhibition in vivo at 3 mg/kg (Rattus norvegicus [3]): 77% | inhibition in vivo at 10 mg/kg (Rattus norvegicus [4]): 90% | inhibition in vivo at 30 mg/kg (Rattus norvegicus [5]): 99% | Activity (Rattus norvegicus [6]): inactive | inhibition in vivo at 0.1 mg/kg (Rattus norvegicus [7]): 14%

O=C(O)c1nc2cc3ccccc3cc2c(=O)[nH]1
inhibition in vivo at 1 mg/kg (Rattus norvegicus [2]): 14% | inhibition in vivo at 3 mg/kg (Rattus norvegicus [3]): 36% | inhibition in vivo at 10 mg/kg (Rattus norvegicus [4]): 100% | inhibition in vivo at 100 mg/kg (Rattus norvegicus [6]): 0%

O=c1[nH]c(=O)c2cc3ccccc3nc2[nH]1
inhibition in vivo at 3 mg/kg (Rattus norvegicus [3]): 41%

CCOC(=O)c1nc(O)c2cc3ccccc3nc2n1
ED50 (Rattus norvegicus [1]): 3 mg/kg | inhibition in vivo at 1 mg/kg (Rattus norvegicus [2]): 98% | inhibition (Rattus norvegicus [4]): inactive | inhibition in vivo at 100 mg/kg (Rattus norvegicus [6]): 80% | inhibition in vivo at 0.1 mg/kg (Rattus norvegicus [7]): 47% | inhibition in vivo at 1 mg/kg (Rattus norvegicus [8]): 12% | inhibition in vivo at 3 mg/kg (Rattus norvegicus [9]): 53% | inhibition in vivo at 10 mg/kg (Rattus norvegicus [10]): 75% | inhibition in vivo at 30 mg/kg (Rattus norvegicus [11]): 72% | inhibition (Rattus norvegicus [12]): inactive | inhibition (Cavia porcellus): inactive

CCOC(=O)c1nc2cc3ccccc3cc2c(=O)[nH]1
inhibition in vivo at 100 mg/kg (Rattus norvegicus [6]): 38% | inhibition in vivo at 30 mg/kg (Rattus norvegicus [13]): 27%

CCOC(=O)c1nc2cc(OC)c(OC)cc2c(=O)[nH]1
inhibition in vivo at 30 mg/kg (Rattus norvegicus [5]): 80% | Activity (Rattus norvegicus [6]): inactive

CCCOc1ccccc1-c1nc2[nH]nnc2c(=O)[nH]1 [ZAPRINAST]
ED50 (Rattus norvegicus [14]): 0.2 mg/kg

O=C(O)c1nc2c(Br)cc(Br)cc2c(=O)[nH]1
inhibition in vivo at 50 mg/kg (Rattus norvegicus [15]): 0%

COc1cc2nc(C(=O)O)[nH]c(=O)c2cc1OC
inhibition in vivo at 30 mg/kg (Rattus norvegicus [5]): 69% | Activity (Rattus norvegicus [6]): inactive

CCCc1c2c(c(O)c3c(=O)cc(C(=O)O)oc13)CCCC2 [PROXICROMIL]
ED50 (Rattus norvegicus [16]): 15.5 mg/kg | fold change (FC) (Rattus norvegicus [17]): 0.19 | Activity (Homo sapiens [18]): 4.6 mg

CCOC(=O)CCc1n[nH]c2ccc(CC)cc2c1=O
ED50 (Rattus norvegicus [14]): 4 mg/kg

COc1cccc2c(=O)c(CO)coc12
ED50 (Rattus norvegicus [14]): 2 mg/kg

CCOC(=O)c1nc2c(C(F)(F)F)cc(Cl)cc2c(=O)[nH]1
inhibition in vivo at 10 mg/kg (Rattus norvegicus [4]): 0%

O=C(O)c1cc(=O)c2cc3c(=O)cc(C(=O)O)[nH]c3c(Cl)c2[nH]1
ED50 (Rattus norvegicus [16]): < 25.5 mg/kg | fold change (FC) (Rattus norvegicus [17]): 50

O=c1[nH]cnc2nc3ccccc3cc12
inhibition in vivo at 3 mg/kg (Rattus norvegicus [3]): 33% | inhibition in vivo at 10 mg/kg (Rattus norvegicus [4]): 4%

O=C(O)c1nc2c(C(F)(F)F)cc(Cl)cc2c(=O)[nH]1
inhibition in vivo at 10 mg/kg (Rattus norvegicus [4]): 0%

CCc1ccc2occ(-c3nnn[nH]3)c(=O)c2c1
ED50 (Rattus norvegicus [16]): 7 mg/kg | fold change (FC) (Rattus norvegicus [17]): 4

O=c1[nH]cnc2cc3ccccc3cc12
inhibition in vivo at 3 mg/kg (Rattus norvegicus [3]): 31%

CCOC(=O)c1nc2ncccc2c(=O)[nH]1
inhibition in vivo at 1 mg/kg (Rattus norvegicus [2]): 6% | inhibition in vivo at 3 mg/kg (Rattus norvegicus [3]): 66% | inhibition in vivo at 10 mg/kg (Rattus norvegicus [4]): 96% | Activity (Rattus norvegicus [6]): inactive

O=C(O)CCc1nc2cc3ccccc3cc2c(=O)[nH]1
inhibition in vivo at 10 mg/kg (Rattus norvegicus [4]): 7%

O=C(O)c1nc2ccc([N+](=O)[O-])cc2c(=O)[nH]1
inhibition in vivo at 30 mg/kg (Rattus norvegicus [5]): 67%

CCOC(=O)c1nc2cc(OC(=O)c3ccccc3)c(OC)cc2c(=O)[nH]1
inhibition in vivo at 10 mg/kg (Rattus norvegicus [4]): 14%

Cc1nc(O)c2cc3ccccc3cc2n1
inhibition in vivo at 3 mg/kg (Rattus norvegicus [3]): 15%

O=C(O)c1nc2ccccc2c(=O)[nH]1
inhibition in vivo at 10 mg/kg (Rattus norvegicus [4]): 52%

O=C(O)c1nc2nc3ccccc3cc2c(=O)[nH]1
inhibition in vivo at 1 mg/kg (Rattus norvegicus [2]): 92% | inhibition in vivo at 100 mg/kg (Rattus norvegicus [6]): 96% | inhibition in vivo at 10 mg/kg (Rattus norvegicus [10]): 0% | inhibition in vivo at 30 mg/kg (Rattus norvegicus [11]): 57%

Cc1cc2c(cc1C)C(=O)C([N+](=O)[O-])C2=O
ED50 (Rattus norvegicus [19]): 1 mg/kg | fold change (FC) (Rattus norvegicus [20]): 25 | Activity (Homo sapiens [21]): 2 mg/kg
